# This is a sample that favours compounds with a hit; in the whole collection about 7.9% have one here.
# D1 mod: allosteric modulators of human D1 dopamine receptor. 58,000 compounds, 5.9% hits. AID 641. P21728. B-score at 10 µM. HEK293 D1, CRE-luciferase, dopamine EC30 potentiation; actives deviate in either direction;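 active means luminescence count or its row- and column-corrected plate score outside the 99.7% band of the plate's sample wells, on either side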
# SF1 activator: SF-1 (human) activation | 65,000 compounds, 1.9% hits | CHO-K1 Gal4-SF-1 LBD luciferase reporter; % increase over DMSO SF-1-specific signal | activation, % at 10 µM;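 active means activation above the mean activation of all tested compounds plus 3 SD, cut at about 50% in these data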
#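 Material: CHO-K1 cells with Gal4–hSF-1 LBD chimera plus Gal4-driven luciferase / Input: 4,000 CHO-K1 cells per well / Incubation: compound exposure 20 h at 37 °C / Signal: luminescence read 15 min after SteadyLite luciferase reagent, after room-temperature equilibration / Read-out: percent activation versus DMSO / Benchmarks: DMSO negative control and −SF1 background wells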
# RORa activator: activates the human nuclear receptor RORA; activation, % at 10 µM; CHO-K1 Gal4-RORA LBD luciferase reporter, luminescence; percent increase over mock-subtracted basal signal; 65,000 compounds, 1.5% hits;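 active means activation above the mean of all tested compounds plus 3 SD, cut at about 49% in these data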;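 further: 0% = DMSO-treated RORA cells and 100% = added signal equal to DMSO minus mock-transfected cells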
# Target sequence (P35398 whole entry, looked up, the tested form may be a part): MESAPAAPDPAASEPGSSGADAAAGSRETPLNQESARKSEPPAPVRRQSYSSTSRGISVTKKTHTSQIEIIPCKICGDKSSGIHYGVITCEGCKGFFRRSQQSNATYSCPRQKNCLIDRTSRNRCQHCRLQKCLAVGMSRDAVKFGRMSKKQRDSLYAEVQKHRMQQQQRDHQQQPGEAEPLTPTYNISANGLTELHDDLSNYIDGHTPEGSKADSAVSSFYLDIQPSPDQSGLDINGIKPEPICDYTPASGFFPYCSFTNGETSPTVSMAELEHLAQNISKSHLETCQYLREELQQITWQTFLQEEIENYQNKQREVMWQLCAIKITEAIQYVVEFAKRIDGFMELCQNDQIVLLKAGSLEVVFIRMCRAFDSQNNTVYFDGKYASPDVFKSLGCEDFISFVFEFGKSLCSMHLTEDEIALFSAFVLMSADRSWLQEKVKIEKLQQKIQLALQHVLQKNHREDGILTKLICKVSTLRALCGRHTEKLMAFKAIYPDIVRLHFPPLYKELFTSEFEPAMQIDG
# JNK3 blocker: blocks human JNK3 kinase activity; P53779; purified JNK3 kinase activity, HTS; inhibition, % at 8 µM; 60,000 compounds, 0.61% hits; AID 746; in the data active means inhibition above about 17%;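 further: 0% = DMSO and 100% = reference inhibitor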
# HEK293 NFkB inh: lowers PMA/ionomycin-induced NF-kB signal in HEK293 cells; inhibition, % at 3 µM; HEK-293 NF-kB luciferase reporter, luminescence; 62,000 compounds, 0.21% hits; AID 465;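 active means inhibition above the mean of all tested compounds plus 3 SD, cut at about 40% in these data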;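 further: 0% = stimulated DMSO wells and 100% = 10 µM reference inhibitor 5653914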
#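 Reagent: PMA plus ionomycin mix as NF-kB-activating stimulus. Assay system: NF-kB luciferase reporter HEK-293 cells. Technique: luminescence from luciferase substrate reagent. Incubation: 1 h compound pre-incubation, 16 h PMA/ionomycin at 37 °C. Benchmarks: DMSO only as uninhibited control, 10 µM reference inhibitor as full inhibition. Repeats: tested once.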
# * hit, by the source's call; / = no result shown.
SMILES,D1 mod,SF1 activator,RORa activator,JNK3 blocker,HEK293 NFkB inh
Cc1nc2ccc(NC(=O)N3CCN(c4ccccn4)CC3)cc2s1,-0.0372,-2.7,-6.7,3.1,9.2
CCCCSc1nc2c(c(=O)[nH]c(=O)n2C)n1CCc1ccccc1,/,-18.0,-29.5,1.6,4.3
COc1cc2[nH]c3c(N4CCN(c5ccccn5)CC4)ncnc3c2cc1OC,-4.76*,25.1,-1.0,4.3,-6.5
CCOc1cc(C(=O)N2CCN(c3ccc(C(C)=O)cc3)CC2)cc(OCC)c1OCC,0.397,-5.9,19.7,-3.2,10.5
O=C(Nc1cnc2ccccn2c1=O)c1ccc(F)cc1,-0.219,59.5*,46.0,-6.8,-17.5
COc1ccc(Cl)cc1C(=O)Nc1ccc2c(c1)OCO2,-1.08,39.0,22.8,-2.1,-7.5
Cc1c(C(=O)OCCOC(C)C)[nH]c2c1C(=O)CC(c1ccco1)C2 (stereo not given),0.459,-39.8,-23.5,1.9,48.2*
Cc1nn2c(-c3ccco3)nnc2c2ccccc12,1.29,17.9,-21.2,1.1,9.1
Cc1c(NS(C)(=O)=O)c(=O)n(-c2ccccc2)n1C,-0.747,4.9,9.9,-4.3,19.5
Cc1cc(C)cc(-c2nc(-c3ccncc3)no2)c1,/,90.3*,42.4,-11.8,4.9
C=CCOC(=O)C1=C(C)NC(=O)NC1c1ccc(OC(=O)c2ccco2)c(OC)c1 (stereo not given),-5.37*,11.7,-11.4,1.5,2.2
Cc1nn2c(=O)c(NC(=O)c3ccc(F)cc3)cnc2s1,-0.451,11.9,3.1,8.5,9.0
Cc1ccc(-n2cc(-c3ccccc3)[nH]c2=O)cc1F,-0.0237,86.8*,39.9,-4.6,-12.2
COc1ccc(-c2ncc3ccccn23)cc1,-0.0602,52.8*,20.9,9.9,-15.6
CCCOC(=O)c1ccc(-n2nnnc2SCC(=O)N2CCCCC2)cc1,-3.65*,-18.5,5.6,0.7,26.1
c1ccc(-c2noc(-c3cccnc3)n2)nc1,-4.07*,-2.7,19.5,4.4,-11.2
CCn1cc(C(=O)O)c(=O)c2cc(F)c(N3CCN(C(=O)Nc4ccccc4)CC3)cc21,-2.18*,-6.2,-0.8,1.5,16.0
N#Cc1c(N)oc(-c2ccco2)c1-c1ccco1,18.6*,10.3,2.7,-4.1,6.8
Cn1c(=O)c2c(nc(CN3CCN(C(=O)c4ccco4)CC3)n2Cc2ccc(Cl)cc2)n(C)c1=O,0.956,21.0,8.4,2.6,-1.6
Cc1ccccc1NC(=O)c1cnc2ccccn2c1=O,-5.82*,-15.9,-53.5,2.6,-21.5
CC(C)N(CCCNC(=O)CC1Oc2ccccc2NC1=O)Cc1ccccc1 (stereo not given),-0.825,-8.1,3.5,-1.5,20.3
COc1cccc2[nH]c3c(N4CCCCC4)ncnc3c12,-0.307,10.2,43.7,-13.1,-4.5
COC(=O)c1ccc2nc(C(F)(F)F)[nH]c2c1,-0.303,5.6,2.1,-3.6,12.9
CC1(C)Cc2c(sc3nc(-c4cc5ccccc5o4)n(N)c(=O)c23)CO1,/,35.3,59.0*,-4.3,-19.8
Cc1csc(NC(=O)c2cnc3ccccn3c2=O)n1,-1.57,61.0*,34.2,-5.7,-23.1
SMILES,D1 mod,SF1 activator,RORa activator,JNK3 blocker,HEK293 NFkB inh
COc1cc(NC(=O)c2nccnc2C(=O)O)cc(OC)c1,-0.32,1.3,6.8,2.1,11.6
CCCC(=O)Nc1nc2ccc(OCC)cc2s1,-0.742,50.5*,49.1*,8.7,-33.4
N#Cc1c(-c2ccco2)cc(C2CC2)nc1SCC(=O)c1ccccc1,0.744,18.3,0.6,-6.4,4.1
CCCc1ccccc1OCCNC(C)=O,0.0246,-4.5,5.0,-0.8,9.4
CC(=O)N1CCCc2cc(S(=O)(=O)NC(C(=O)NCc3ccc(C)cc3)C(C)C)ccc21 (stereo not given),/,0.5,9.1,5.1,1.5
O=C(Nc1ccc2c(c1)OCCO2)c1cccnc1,-3.22*,25.7,15.1,-3.8,1.2
c1ccc(OCCCc2nc(-c3ccncc3)no2)cc1,0.0985,-4.0,-12.2,-1.1,-2.3
Cc1cccn2cc(CCNC(=O)c3ccc(Br)o3)nc12,-0.935,0.6,-1.4,-2.2,4.9
COCCOC(=O)c1[nH]c2c(c1C)C(=O)CC(c1ccco1)C2 (stereo not given),2.99,-12.2,7.4,4.5,38.7
COc1ccc(CNC(=O)CCc2nc(-c3ccccc3F)no2)c(OC)c1,-0.44,-3.3,-8.7,-4.9,10.9
Cc1nn(-c2nc3ccccc3s2)c(N)c1Sc1ccc(F)cc1,0.142,63.0*,25.9,0.9,14.8
CC(C)(O)C#Cc1ccc(C(=O)NCc2cccs2)s1,0.192,20.5,-3.6,1.2,6.9
O=C(Nc1cccc(F)c1)c1ccc2c(c1)OCO2,0.0424,61.5*,31.2,1.8,-25.2
